Values joined by “and” are separate entries in the source; they are usually repeats but may differ in a detail not shown here. Equal entries are not always repeated. Active and inactive are the calls of the source.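 The calls were made as follows: active = fitted dose curve reaching 40% activation within the tested dose range; inconclusive = no clear call, values can overlap the other calls; inactive = the rest, or activity opposite the expected rise.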

System in the first test: not listed separately
The experiment in a line: HIF pathway transcriptional activation – cell-based, luminescence, U2OS HRE-luc, dry powder, set 6, dose response (AID 493195). The settings on record: U2OS HRE-luciferase reporter, luminescence, HIF activation; at 38 µM (top of the series). The procedure, abridged: (§1)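 Test system: human U2OS osteosarcoma cells stably carrying 3×HRE-luciferase reporter. Input: 6,000 cells per well. Times: 24 h compound exposure at 37 °C. Detection: Steady-Glo luciferase luminescence.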
In general terms: A reporter such as luciferase makes a cellular process visible.
For `O=C(Nc1nc(-c2ccccc2)cs1)c1cc(-c2ccccc2)on1`, the activation was -0.156% (inactive).
Same read-out and setting: under `O=C(Nc1ncc(-c2ccccc2)o1)c1cc(-c2ccccc2)on1` stands -0.076% (inactive); under `Oc1ccc(CNC2CCc3ccccc32)c2cccnc12` (stereo unspecified), 15.9% (inactive); under `O=C(NC1CCc2ccccc2C1)c1cc(-c2ccccc2)on1` (stereo unspecified), 1.01% (inactive).
Regarding `OCC1CCN(Cc2ccc(O)c3ncccc23)CC1`, the activation was 44.4% (inactive).
The same measure, in the same setting: under `Oc1ccc(CN2CCc3ccccc3C2)c2cccnc12` stands 5.7% (inactive); under `O=C(NCCCO)c1cc(-c2ccccc2)on1`, 16.3% (inactive).
Still for that read-out and setting: under `O=C(c1cc(-c2ccccc2)on1)N1CCC(N2CCOCC2)CC1` stands -0.46% (inactive); under `O=C(NCc1ccccc1)c1cc(-c2ccccc2)on1`, 1.19% (inactive); under `O=C(c1cc(-c2ccccc2)on1)N1CCN(c2ccncc2)CC1`, -0.05% (inactive).
Still for that read-out and setting: under `Cc1ccccc1CNC(=O)c1cc(-c2ccccc2)on1` stands -0.171% (inactive); under `CN(C)CCNC(=O)c1cc(-c2ccccc2)on1`, 0.398% (inactive).
Turning to `Cc1ccc(NC(=O)c2cc(-c3ccccc3)on2)cn1`, the activation was -0.191% (inactive).
Still for that read-out and setting: the result for `O=C(Nc1cnc2ccccc2c1)c1cc(-c2ccccc2)on1` reads 0.224% (inactive); that for `O=C(NCC1CC1)c1cc(-c2ccccc2)on1`, 19.6% (inactive).
On the same count and under the same terms, the result for `CN1CCN(C(=O)c2cc(-c3ccccc3)on2)CC1` reads -0.469% (inactive); that for `Cn1c(-c2ccccc2)cnc1NC(=O)c1cc(-c2ccccc2)on1`, -0.441% (inactive).
The same measure, in the same setting: the result for `CC(C)(C)CCNC(=O)c1cc(-c2ccccc2)on1` reads 9.01% (inactive).
On to `Cc1cccc(CNC(=O)c2cc(-c3ccccc3)on2)c1`, for which the activation was -0.241% (inactive).
For the molecule `O=C(Nc1nc2ccccc2s1)c1cc(-c2ccccc2)on1`, the activation was 0.068% (inactive).
Same read-out and setting: the result for `Cc1ccc(CNC(=O)c2cc(-c3ccccc3)on2)cc1` reads -0.243% (inactive); that for `Cn1c(-c2ccccc2)cnc1Nc1nc(-c2ccccn2)nnc1-c1ccccc1`, -1.62% (inactive); that for `O=C(NC1Cc2ccccc2C1)c1cc(-c2ccccc2)on1`, 0.84% (inactive).
For `O=C(NCC1CCCCC1)c1cc(-c2ccccc2)on1`, the activation was 1.39% (inactive).
Same read-out and setting: under `O=C(NCCN1CCCCC1)c1cc(-c2ccccc2)on1` stands 0.598% (inactive); under `CC(C)(C)OC(=O)N1CCN(Cc2ccc(O)c3ncccc23)CC1`, 9.74% (inactive).
Still for that read-out and setting: the result for `O=C(c1cc(-c2ccccc2)on1)N1CCC(CO)CC1` reads 0.347% (inactive); that for `O=C(Nc1ncc2ccccc2n1)c1cc(-c2ccccc2)on1`, 0.873% (inactive); that for `N#CC1(c2ccccc2)CCN(Cc2ccc(O)c3ncccc23)CC1`, 7.8% (inactive).
On the same count and under the same terms, under `O=C(Nc1nnc(-c2ccccc2)s1)c1cc(-c2ccccc2)on1` stands -0.274% (inactive); under `O=C(NCCN1CCOCC1)c1cc(-c2ccccc2)on1`, 20.9% (inactive).
`O=C(c1cc(-c2ccccc2)on1)N1CCc2cccnc21`: the activation was -0.142% (inactive).
Same read-out and setting: the result for `CC1CN(Cc2ccc(O)c3ncccc23)CC(C)O1` (stereo unspecified) reads 2.48% (inactive); that for `Cc1cccc(NC(=O)c2cc(-c3ccccc3)on2)n1`, -0.083% (inactive); that for `Cn1c(NC(=O)c2cc(-c3ccccc3)on2)nc2ccccc21`, -0.522% (inactive).
Same read-out and setting: the result for `O=C(Nc1cn2ccccc2n1)c1cc(-c2ccccc2)on1` reads 0.943% (inactive).
Same read-out and setting: the result for `O=C(c1cc(-c2ccccc2)on1)N1CCC(N2CCCC2)CC1` reads -0.666% (inactive); that for `O=C(Nc1ccc2ccccc2n1)c1cc(-c2ccccc2)on1`, -0.178% (inactive).

The test system of the next test is U2OS HRE-luciferase reporter, luminescence, HIF activation. The test is described as above.
Conditions: not given
Put shortly: as §1
In the case of `COc1ccccc1N1CCN(Cc2ccc(O)c3ncccc23)CC1`, the AC40 was 33 µM.
Turning to `c1ccc(-c2ccc(CNc3nc(-c4ccccn4)nnc3-c3ccccc3)cc2)cc1`, the AC40 is 0.917 µM.
On the same count and under the same terms, the result for `c1ccc(-c2nnc(-c3ccccn3)nc2NCC2CC2)cc1` reads 7.2 µM; that for `Oc1ccc(CN2CCc3ccccc3C2)c2cccnc12`, 5.32 µM; that for `c1ccc(-c2nnc(-c3ccccn3)nc2NCC2CCCCC2)cc1`, 4.15 µM.
Turning to `OCC1CCN(c2nc(-c3ccccn3)nnc2-c2ccccc2)CC1`, the AC40 is 18.8 µM.
Still for that read-out and setting: the result for `c1ccc(-c2cccc(CNc3nc(-c4ccccn4)nnc3-c3ccccc3)c2)cc1` reads 1.27 µM.
For `Cc1ccccc1CNc1nc(-c2ccccn2)nnc1-c1ccccc1`, the AC40 is 4.31 µM.
Still for that read-out and setting: the result for `CC(C)(C)c1ccc(CNc2nc(-c3ccccn3)nnc2-c2ccccc2)cc1` reads 1.13 µM; that for `C[C@@H](Nc1nc(-c2ccccn2)nnc1-c1ccccc1)C1CCCCC1`, 4.3 µM; that for `Cc1ccc(CNc2nc(-c3ccccn3)nnc2-c2ccccc2)cc1`, 2.72 µM.
Same read-out and setting: under `c1ccc(-c2nnc(-c3ccccn3)nc2Nc2nc3ccccc3s2)cc1` stands 5.02 µM.
Same read-out and setting: under `CN1CCN(c2nc(-c3ccccn3)nnc2-c2ccccc2)CC1` stands 15.8 µM; under `Clc1cccc(CNc2nc(-c3ccccn3)nnc2-c2ccccc2)c1`, 1.87 µM; under `Oc1ccc(CNC2Cc3ccccc3C2)c2cccnc12`, 32.6 µM.
As for `Cc1ccc(CNc2nc(-c3ccccn3)nnc2-c2ccccc2)cc1C`, the AC40 was 1.48 µM.
As for `c1ccc(-c2nnc(Nc3nc(-c4ccccn4)nnc3-c3ccccc3)s2)cc1`, the AC40 was 4.75 µM.
Still for that read-out and setting: under `CCCCNC(=O)c1cc(-c2ccccc2)on1` stands 28.5 µM; under `c1ccc(-c2nnc(-c3ccccn3)nc2N2CCC(N3CCOCC3)CC2)cc1`, 8.15 µM; under `c1ccc(-c2nnc(-c3ccccn3)nc2NCCCN2CCOCC2)cc1`, 10.7 µM.
The same measure, in the same setting: under `Cc1cccc(CNc2nc(-c3ccccn3)nnc2-c2ccccc2)c1` stands 3.83 µM; under `O=C(NCCCCO)c1cc(-c2ccccc2)on1`, 24.2 µM; under `COc1ccc(CNc2nc(-c3ccccn3)nnc2-c2ccccc2)cc1`, 2.51 µM.
On the same count and under the same terms, under `c1ccc(-c2csc(Nc3nc(-c4ccccn4)nnc3-c3ccccc3)n2)cc1` stands 24.6 µM; under `OCCCNc1nc(-c2ccccn2)nnc1-c1ccccc1`, 16.7 µM.
For `c1ccc(-c2nnc(-c3ccccn3)nc2N2CCC(C3CCCCC3)C2)cc1` (stereo unspecified), the AC40 was 1.78 µM.
The same measure, in the same setting: under `Oc1ccc(CN2CCC3CCCCC3C2)c2cccnc12` (stereo unspecified) stands 21.3 µM.
Same read-out and setting: the result for `c1ccc(-c2nnc(-c3ccccn3)nc2NCC2CCOCC2)cc1` reads 18.3 µM; that for `O=C(NCCCn1ccnc1)c1cc(-c2ccccc2)on1`, 26.5 µM.
The same measure, in the same setting: the result for `c1ccc(CNc2nc(-c3ccccn3)nnc2-c2ccccc2)cc1` reads 5.43 µM; that for `c1ccc(-c2nnc(-c3ccccn3)nc2N2CCC(c3ccccc3)C2)cc1` (stereo unspecified), 1.54 µM.
`CC(Nc1nc(-c2ccccn2)nnc1-c1ccccc1)c1ccccc1` (stereo unspecified): the AC40 is 2.53 µM.
With `CN(C)c1nc(-c2ccccn2)nnc1-c1ccccc1`, the AC40 is 10.5 µM.
Take `c1ccc(-c2nnc(-c3ccccn3)nc2NCCN2CCOCC2)cc1`: the AC40 is 11.6 µM.
Same read-out and setting: the result for `c1ccc(-c2nnc(-c3ccccn3)nc2NCc2ccccn2)cc1` reads 18.5 µM; that for `c1ccc(-c2nnc(-c3ccccn3)nc2NCc2cccnc2)cc1`, 20.7 µM.
In the case of `Oc1ccc(CN2CCC(Cc3ccccc3)CC2)c2cccnc12`, the AC40 was 26.5 µM.
On the same count and under the same terms, the result for `CC(C)(C)CCNc1nc(-c2ccccn2)nnc1-c1ccccc1` reads 3.35 µM and 1.68 µM; that for `c1ccc(-c2nnc(-c3ccccn3)nc2Nc2cnc3ccccc3n2)cc1`, 7.11 µM.
Still for that read-out and setting: the result for `c1ccc(-c2nnc(-c3ccccn3)nc2N2CCN(c3ccncc3)CC2)cc1` reads 7.78 µM; that for `Cc1ccc(Nc2nc(-c3ccccn3)nnc2-c2ccccc2)cn1`, 9.36 µM.
Consider `c1ccc(CCNc2nc(-c3ccccn3)nnc2-c2ccccc2)cc1`, for which the AC40 is 2.14 µM.
On the same count and under the same terms, under `C[C@H](Nc1nc(-c2ccccn2)nnc1-c1ccccc1)C1CCCCC1` stands 2.23 µM; under `Cc1cccc(Nc2nc(-c3ccccn3)nnc2-c2ccccc2)n1`, 11.2 µM.
Same read-out and setting: under `COc1cccc(CNc2nc(-c3ccccn3)nnc2-c2ccccc2)c1` stands 2.43 µM; under `c1ccc(-c2cnc(Nc3nc(-c4ccccn4)nnc3-c3ccccc3)s2)cc1`, 31.4 µM.
On the same count and under the same terms, under `C=CCNc1nc(-c2ccccn2)nnc1-c1ccccc1` stands 6.56 µM.
On to `c1ccc(-c2nnc(-c3ccccn3)nc2NCCc2ccccn2)cc1`, for which the AC40 was 10.1 µM.

Values taken from PubChem BioAssay AID493195 (Broad Institute, 2011).
